This passage reports pA2 results from ChEMBL document CHEMBL1124347, “Enantioselectivity of muscarinic antagonists. Isomeric 2-cyclohexyl-2-phenyl-5-[(dimethylamino)methyl]-1,3-oxathiolane 3-oxide methiodides” (J Med Chem, 1989).

Each structure is given as a SMILES string.

Test [1] concerns the target Muscarinic acetylcholine receptor. In words: Dissociation constant estimated by Schild analysis for antimuscarinic activity in guinea pig bladder. It is filed as protein assay, Cavia porcellus. In outline: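 Longitudinal bladder strip (2 mm wide, urethra to apex) in PSS at 37 °C, with isometric recording. Tissue was equilibrated 30 min, and carbachol control curves were run as for ileum. Dose ratios (carbachol ED50 after/before antagonist) were taken at 3–4 antagonist concentrations, each tested 4–8 times. pA2 came from Schild plots with slope fixed at −1.0.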

For test [2] the target is unchanged. Description: Dissociation constant estimated by Schild analysis for antimuscarinic activity in guinea pig heart. It is filed as protein assay, Cavia porcellus. In outline: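 Guinea pig heart preparation with carbachol as agonist and water as solvent for drugs. Dose ratios (carbachol ED50 with/without antagonist) were measured at 3–4 antagonist concentrations, 4–8 replicates each. Parallel untreated tissues monitored sensitivity drift. pA2 was estimated by Schild analysis with slope constrained to −1.0; means ± SE.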

Test [3] shares this target. Description: Dissociation constant estimated by Schild analysis for antimuscarinic activity for guinea pig ileum. It is filed as tissue-based, Cavia porcellus. In outline: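 Terminal ileum segments (2 cm, taken about 5 cm from the ileocecal junction) in PSS at 37 °C, with isotonic recording. After 30 min equilibration, carbachol dose–response curves were run at 30-min intervals; the second served as control. Antagonist was applied for 30 min, then the carbachol curve repeated. Dose ratios were taken at 3–4 concentrations, n=4–8 each. pA2 came from Schild analysis, slope constrained to −1.0.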

With `C[N+](C)(C)C[C@@H]1C[S+]([O-])[C@@](c2ccccc2)(C2CCCCC2)O1.[I-]` (mixture of isomers; form 2), the results for the pA2 in test [1], in test [2] and in test [3] were 7.53, 7.45 and 7.73, respectively.
For `C[N+](C)(C)C[C@@H]1C[S+]([O-])[C@@](c2ccccc2)(C2CCCCC2)O1.[I-]` (mixture of isomers; form 1), in that order: 5.83, 5.93 and 5.93.
Taken in the same sequence, the figures for `C[N+](C)(C)C[C@@H]1C[S@+]([O-])[C@](c2ccccc2)(C2CCCCC2)O1.[I-]` (stereo in doubt; (+\-)-4) were 6.96, 6.53 and 6.91.
With `C[N+](C)(C)C[C@@H]1C[S@@+]([O-])[C@](c2ccccc2)(C2CCCCC2)O1.[I-]` (stereo in doubt; (+)-3), the pA2 in test [1] is given as 5.94; in test [2], 5.54; in test [3] it was 6.07.
As to `C[N+](C)(C)C[C@@H]1C[S+]([O-])[C@@](c2ccccc2)(C2CCCCC2)O1.[I-]` (single isomer, unassigned; (+)-8), the pA2 in test [1] is reported as 5.56; in test [2], 5.44; in test [3], 5.96.
`C[N+](C)(C)C[C@@H]1C[S+]([O-])[C@@](c2ccccc2)(C2CCCCC2)O1.[I-]` (single isomer, unassigned; (-)-7): the pA2 in test [1] is reported as 5.49; in test [2] it was 5.37; in test [3], 5.52.
For `C[N+](C)(C)C[C@@H]1C[S+]([O-])[C@@](c2ccccc2)(C2CCCCC2)O1.[I-]` (single isomer, unassigned; (+)-7), in that order: 7.73, 7.69 and 7.84.
Regarding `C[N+](C)(C)C[C@@H]1C[S@+]([O-])[C@](c2ccccc2)(C2CCCCC2)O1.[I-]` (stereo in doubt; (+)-4), the pA2 is recorded as 7.19 in test [1], 6.8 in test [2] and 7.19 in test [3].
As for `C[N+](C)(C)C[C@@H]1C[S@@+]([O-])[C@](c2ccccc2)(C2CCCCC2)O1.[I-]` (stereo in doubt; (-)-3), the pA2 in test [1] is 5.88; in test [2], 6.24; in test [3] it was 5.75.
For the molecule `C[N+](C)(C)C[C@@H]1C[S@@+]([O-])[C@](c2ccccc2)(C2CCCCC2)O1.[I-]` (racemic), the pA2 was 5.89 in test [1], 5.96 in test [2] and 6.05 in test [3].
Taken in the same sequence, the figures for `C[N+](C)(C)C[C@@H]1C[S+]([O-])[C@@](c2ccccc2)(C2CCCCC2)O1.[I-]` (single isomer, unassigned; (-)-8) were 6.07, 6.01 and 6.17.
For `C[N+](C)(C)C[C@@H]1C[S@+]([O-])[C@](c2ccccc2)(C2CCCCC2)O1.[I-]` (stereo in doubt; (-)-4), the pA2 in test [1] was 5.52; in test [2] it was 5.48; in test [3] it was 5.55.

One may read the pA2 as the negative logarithm of the molar antagonist concentration that doubles the agonist concentration needed for the same response.
